# What was measured:
# Format in all cases: functional
# [1] = species on record: Cavia porcellus; experiment: Effect on the contractile force of spontaneously beating atria from Reserpine-treated guinea pigs as percentage variation from the control at concentration of 10E-5 M
# Procedure, shortened: (§1)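 Atria from reserpine-treated guinea pigs (reserpine 2 mg/kg ip, 48 and 24 h before death; only tyramine-unresponsive preparations used). Bath solution at 29 °C, gassed 95% O2/5% CO2, pH 7.5, resting tension […]. After 90 min equilibration, compound added cumulatively, 5 min per concentration. Isometric developed-tension amplitude or beating rate given as % variation from untreated control. Mean ± SEM, 6-10 assays.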
# [2] = species on record: Cavia porcellus; experiment: Effect on the contractile force of spontaneously beating atria from Reserpine-treated guinea pigs as percentage variation from the control at concentration of 10E-6 M; procedure, shortened: as §1
# [3] = species on record: Cavia porcellus; experiment: Effect on the contractile force of spontaneously beating atria from Reserpine-treated guinea pigs as percentage variation from the control at concentration of 3 x 10E-4 M; procedure, shortened: as §1
# [4] = species on record: Cavia porcellus; experiment: Effect on the contractile force of spontaneously beating atria from Reserpine-treated guinea pigs as percentage variation from the control at concentration of 3 x 10E-5 M; procedure, shortened: as §1
# [5] = species on record: Cavia porcellus; experiment: Effect on the contractile force of spontaneously beating atria from Reserpine-treated guinea pigs as percentage variation from the control at concentration of 3 x 10E-6 M; procedure, shortened: as §1
# [6] = species on record: Cavia porcellus; experiment: Effect on the frequency rate of spontaneously beating atria from Reserpine-treated guinea pigs as percentage variation from the control at concentration of 10E-3 M; procedure, shortened: as §1
# [7] = species on record: Cavia porcellus; experiment: Effect on the frequency rate of spontaneously beating atria from Reserpine-treated guinea pigs as percentage variation from the control at concentration of 10E-4 M; procedure, shortened: as §1
# [8] = species on record: Cavia porcellus; experiment: Effect on the frequency rate of spontaneously beating atria from Reserpine-treated guinea pigs as percentage variation from the control at concentration of 10E-5 M; procedure, shortened: as §1
# [9] = species on record: Cavia porcellus; experiment: Effect on the frequency rate of spontaneously beating atria from Reserpine-treated guinea pigs as percentage variation from the control at concentration of 10E-6 M; procedure, shortened: as §1
# [10] = species on record: Cavia porcellus; experiment: Compound was evaluated for its effect on the frequency rate of spontaneously beating atria from Reserpine-treated guinea pigs as percentage variation from the control at concentration of 3 x 10E-4 M; procedure, shortened: as §1
# [11] = species on record: Cavia porcellus; experiment: Compound was evaluated for its effect on the frequency rate of spontaneously beating atria from Reserpine-treated guinea pigs as percentage variation from the control at concentration of 3 x 10E-5 M; procedure, shortened: as §1
# [12] = species on record: Cavia porcellus; experiment: Compound was evaluated for its effect on the frequency rate of spontaneously beating atria from Reserpine-treated guinea pigs as percentage variation from the control at concentration of 3 x 10E-6 M; procedure, shortened: as §1
# [13] = species on record: Cavia porcellus; experiment: Effect on the contractile force of spontaneously beating atria from Reserpine-treated guinea pigs as percentage variation from the control at concentration of 10E-3 M; procedure, shortened: as §1
# [14] = species on record: Cavia porcellus; experiment: Effect on the contractile force of spontaneously beating atria from Reserpine treated guinea pigs as percentage variation from the control at concentration of 10E-4 M; procedure, shortened: as §1
Compound,Variation [1] [%],Variation [2] [%],Variation [3] [%],Variation [4] [%],Variation [5] [%],Variation [6] [%],Variation [7] [%],Variation [8] [%],Variation [9] [%],Variation [10] [%],Variation [11] [%],Variation [12] [%],Variation [13] [%],Variation [14] [%]
CCc1nc(N(C)C)ncc1C(=O)O,4.47,0,14.69,6.17,2.44,-7.69,1.11,0,0,-4.79,0,0,22.03,6.67
CCOC(=O)c1cnc(N(C)C)nc1CC,-39.54,0,,-67.44,0,,-100,-9.37,,,-14.76,-6.25,,-100
CCOC(=O)c1cnc(N(C)C)nc1C(F)(F)F,10.67,7.15,-47.85,-3.61,11.26,-19.35,-6.66,-3.23,0,-6.66,-3.61,0,-60.44,-30.35
CC(C)c1nc(N(C)C)ncc1C(=O)O,7.13,1.79,16.41,7.79,4.06,-28.57,-14.28,-3.13,0,-17.58,-10.71,-3.13,23.17,11.77
COCc1nc(N(C)C)ncc1C(=O)O,9.99,5.46,8.19,9.72,9.16,-9.37,-6.25,0,0,-6.25,-3.12,0,5.92,8.24
COCc1ccnc(N(C)C)n1,0,0,-11.89,-8.02,0,-9.33,-4,-1.33,0,4,-4,0,-20.93,-9.03
CN(C)c1ncc(C(=O)O)c(-c2ccccc2)n1,11.47,6.62,14.22,12.11,10.63,-6.25,-3.12,0,0,-3.12,0,0,18.2,12.75
Cc1ccnc(N(C)C)n1,8.9,0,22.47,16.76,2.27,-17.34,0,0,0,-6.25,0,0,-36.67,19.04
CCOC(=O)c1cnc(N(C)C)nc1C(C)C,1.06,0,-100,-34.22,3.19,,-2.94,-3.51,-3.85,-100,-0.91,-2.94,,-57.53
CCCc1nc(N(C)C)ncc1C(=O)OCC,-57.89,0,,-100,-5.29,,,,0,,,,,0
CN(C)c1ncc(C(=O)O)c(C(F)(F)F)n1,9.45,2.25,14.96,13.44,6.15,-14.28,-3.03,-2.85,0,-9.09,-3.03,0,9.52,14.03
CCOC(=O)c1cnc(N(C)C)nc1C(C)(C)C,-12.52,0,,-50.08,2.08,,-100,4.76,0,,-7.64,0,,-100
CC(C)c1ccnc(N(C)C)n1,-8.84,0,-86.36,-28.95,0,-100,-41.66,-5.15,0,-41.66,-17.26,-5.15,-100,-68.77
CCOC(=O)c1cnc(N(C)C)nc1-c1ccccc1,12.05,1.73,-70.37,2.25,10.24,-100,-3.7,3.7,0,-14.81,7.4,0,-100,-40.74
CN(C)c1nccc(C(F)(F)F)n1,-12.62,0,-83.03,-30.94,2.47,-100,-22.58,-3.23,0,-32.26,-3.68,0,-100,-67.95
CN(C)c1nccc(-c2ccccc2)n1,7.52,0,-23.76,5.57,4.67,-100,0,0,0,-13.33,0,0,-100,-12.16
CN(C)c1nccc(C(C)(C)C)n1,-5.56,0,-34.94,-24.35,1.13,-40,-16.66,-6.66,0,-30.01,-13.33,0,-35.14,-37.31
CCc1ccnc(N(C)C)n1,15.05,5.39,-43.95,9.21,9.91,-42.41,-14.95,-3.03,0,-28.91,-4.77,0,-84.45,-10.54
CCCc1nc(N(C)C)ncc1C(=O)O,11.21,5.38,19.73,15.72,8.66,-4.28,-2.85,-2.85,0,-5.71,-2.85,0,23.61,18.35
CN(C)c1ncc(C(=O)O)cn1,7.54,3.76,8.34,10.48,6.36,6.25,3.44,3.12,0,3.44,3.44,0,9.64,9.39
